These results are taken from ChEMBL document CHEMBL4699441, “Identification and Preclinical Evaluation of the Bicyclic Pyrimidine γ-Secretase Modulator BMS-932481” (ACS Med Chem Lett, 2019).

Converted amounts (≈) assume the structure as drawn. The source made the active and inactive calls. No cut-off for these calls is given here. A value given as a limit tells only on which side of the number the result lay.

One series addresses T1, Cytochrome P450 1A2 (Homo sapiens, UniProt P05177).
T1 sequence (P05177 whole entry): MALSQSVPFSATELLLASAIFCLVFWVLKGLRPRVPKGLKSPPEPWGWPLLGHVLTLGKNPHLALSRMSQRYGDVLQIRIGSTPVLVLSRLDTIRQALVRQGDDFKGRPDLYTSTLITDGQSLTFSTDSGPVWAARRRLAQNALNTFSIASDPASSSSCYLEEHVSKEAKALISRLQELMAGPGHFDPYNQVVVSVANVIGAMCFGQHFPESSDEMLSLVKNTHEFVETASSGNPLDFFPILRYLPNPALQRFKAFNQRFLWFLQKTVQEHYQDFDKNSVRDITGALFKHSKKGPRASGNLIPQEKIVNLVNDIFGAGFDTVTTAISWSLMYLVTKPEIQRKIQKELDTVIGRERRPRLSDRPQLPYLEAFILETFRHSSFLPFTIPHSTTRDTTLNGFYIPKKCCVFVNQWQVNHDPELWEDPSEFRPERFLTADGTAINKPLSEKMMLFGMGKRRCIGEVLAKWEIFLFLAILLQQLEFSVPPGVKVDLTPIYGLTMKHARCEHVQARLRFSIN
Nature of the series: Inhibition of CYP1A2 in human liver microsomes. In kind it is ADME. In general terms: Liver microsomes are a subcellular fraction often used to study metabolism.

A short description of series [1]: Induction of CYP3A4 mRNA expression in human hepatocytes at 3.3 to 10 uM relative to control. In kind it is ADME, cell-based, Hepatocyte. Conditions: dose 3.3-10 µM.
Series [2] can be described thus: Octanol/water partition coefficient, logD of the compound at pH 7.4 by shake flask method. In kind it is physicochemical.
The target of series [3] is T2, UDP-glucuronosyltransferase 1A1 (Homo sapiens, UniProt P22309).
T2 sequence (P22309 whole entry): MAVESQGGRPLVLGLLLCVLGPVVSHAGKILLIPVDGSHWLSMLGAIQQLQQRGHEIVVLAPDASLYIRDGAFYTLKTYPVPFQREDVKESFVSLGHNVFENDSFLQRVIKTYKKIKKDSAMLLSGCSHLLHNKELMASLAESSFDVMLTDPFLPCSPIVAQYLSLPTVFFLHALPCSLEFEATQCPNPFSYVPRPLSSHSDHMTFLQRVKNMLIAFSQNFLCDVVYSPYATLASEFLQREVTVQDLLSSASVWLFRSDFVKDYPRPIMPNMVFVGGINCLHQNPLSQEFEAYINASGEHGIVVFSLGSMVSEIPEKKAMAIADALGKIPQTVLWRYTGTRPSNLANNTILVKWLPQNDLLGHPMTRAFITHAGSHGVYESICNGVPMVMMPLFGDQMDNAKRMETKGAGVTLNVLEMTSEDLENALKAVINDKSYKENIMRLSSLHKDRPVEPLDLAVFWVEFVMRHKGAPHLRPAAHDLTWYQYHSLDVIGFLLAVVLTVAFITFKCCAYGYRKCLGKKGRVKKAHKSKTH
As to the kind of experiment: Inhibition of human UGT1A1. Type of series: ADME.

The nature of series [4]: Hemodynamic activity in conscious telemeterized rat assessed as change in heart rate at >= 10 mg/kg. In kind it is ADME, organism-based. Conditions: in vivo.
Another series deals with H4. Nature of the series: Inhibition of amyloid beta (1 to 42) secretion in human H4 cells overexpressing APP incubated for 24 hrs by MALDI-TOF mass spectrometric analysis. Type of series: functional, cell-based.
Series [5] can be described thus: Plasma concentration in Harlan Sprague-Dawley rat at 10 mg/kg, po measured after 5 hrs. In kind it is ADME, organism-based.
A short description of series [6]: Oral bioavailability in Sprague-Dawley rat at 2 mg/kg dosed as nano suspension measured up to 24 hrs by LC-MS/MS analysis. Type of series: ADME, organism-based. The following applies: in vivo. Summed up:
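Oral dosing as a nanosuspension in Sprague–Dawley rat, male Beagle dog and male cynomolgus monkey; dogs pretreated with pentagastrin.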

A short description of series [7]: Toxicity in rat assessed as change in notch related goblet cell metaplasia in the duodenum at 100 mg/kg, po administered for 2 week. In kind it is organism-based. The following applies: in vivo, 336 h, time 2 weeks.
For a further series, the target named is T3, PXR (NR1I2) (Homo sapiens, UniProt O75469).
T3 sequence (O75469 whole entry): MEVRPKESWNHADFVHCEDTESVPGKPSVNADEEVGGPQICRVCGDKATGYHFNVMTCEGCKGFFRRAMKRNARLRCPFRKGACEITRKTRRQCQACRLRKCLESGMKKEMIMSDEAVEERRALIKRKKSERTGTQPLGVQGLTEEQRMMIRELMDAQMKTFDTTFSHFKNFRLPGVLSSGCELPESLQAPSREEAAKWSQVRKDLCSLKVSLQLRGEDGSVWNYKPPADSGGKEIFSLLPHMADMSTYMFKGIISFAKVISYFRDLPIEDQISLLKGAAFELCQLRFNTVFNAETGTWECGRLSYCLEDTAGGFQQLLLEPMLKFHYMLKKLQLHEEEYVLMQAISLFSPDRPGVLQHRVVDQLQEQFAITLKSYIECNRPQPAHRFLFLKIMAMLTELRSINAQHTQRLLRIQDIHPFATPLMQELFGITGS
As to the kind of experiment: Transactivation of PXR (unknown origin) assessed as CYP450 induction relative to 10 uM rifampicin. In kind it is ADME. In short, it runs like this: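 PXR in vitro transactivation assay; maximal response expressed relative to 10 μM rifampicin set as 100%.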

Series [8] in a line: Reduction in amyloid beta (1 to 42) secretion in brain in Harlan Sprague-Dawley rat at 10 mg/kg, po measured after 3 hrs relative to control. Type of series: functional. Summed up:
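Sprague–Dawley rats dosed 10 mg/kg po; brain Aβ1-42 measured 3 h postdose; n = 5.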

A short description of series [9]: Dissociation constant, pKa of compound by spectrophotometric analysis. In kind it is physicochemical.
A further series addresses Cytochrome P450 2C9 (Homo sapiens, UniProt P11712). Nature of the series: Inhibition of CYP2C9 in human liver microsomes. Type of series: ADME.
Series [10] in a line: Ratio of drug level in brain to plasma in Harlan Sprague-Dawley rat at 10 mg/kg, po measured after 5 hrs. Conditions: read-out: BPR. Type of series: ADME, organism-based.
Series [11] is described as follows: Aqueous solubility of the compound at pH 1. Conditions: buffer. In kind it is physicochemical.
Series [12] in a line: Efflux ratio of permeability in human Caco2 cells. Type of series: ADME, cell-based. Conditions: caco-2.
Series [13] in a line: Half life in cynomolgus monkey at 1 mg/kg, iv measured up to 24 hrs by LC-MS/MS analysis. Type of series: ADME, organism-based, Macaca fascicularis. The following applies: in vivo. In short, it runs like this:
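Male Beagle dogs and male cynomolgus monkeys, 1 mg/kg by 5 min iv infusion in 9:1 PEG:EtOH, n=3.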

Series [14] can be described thus: AUC in Beagle dog at 300 mg/kg, po measured up to 24 hrs by LC-MS/MS analysis. In kind it is ADME, organism-based, Canis lupus familiaris. Set-up: route oral, dose 300 mg/kg, time >=24. Conditions: in vivo. In short, it runs like this: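 Dogs given an acute single oral dose of 300 mg/kg; plasma Cmax and AUC measured alongside bilirubin and other clinical pathology assessments.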

Another series relates to Brain. Nature of the series: Antialzheimer activity in rat brain assessed as reduction in amyloid beta (1 to 42) AUC at 3 mg/kg measured after 24 hrs relative to control. Set-up: scale not given: the % may be the effect or the level left. In kind it is functional. Summed up: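 Rats dosed orally; brain Aβ1-42 followed over 24 h, and the reduction in brain Aβ1-42 AUC integrated over 0–24 h was fitted to an indirect response PK/PD model.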

A short description of series [15]: Toxicity in Beagle dog assessed as hyperbilirubinemia at 150 mg/kg, po administered for 1 month. Conditions: in vivo, 730 h, time 1 months. In kind it is organism-based, Canis lupus familiaris. Summed up:
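One-month oral toxicity study in dogs; high dose 150 mg/kg; bilirubin assessed.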

The nature of series [16]: Metabolic stability in Sprague-Dawley rat assessed as half life incubated for 24 hrs by LC-MS/MS analysis. Type of series: ADME.
Series [17] in a line: Cardiotoxicity in unconscious telemeterized rabbit assessed as increase in QTcv time at 3 mg/kg. Type of series: toxicity, organism-based, Oryctolagus cuniculus. Conditions: in vivo.

Chain of Cytochrome P450 2C9 (P11712 whole entry): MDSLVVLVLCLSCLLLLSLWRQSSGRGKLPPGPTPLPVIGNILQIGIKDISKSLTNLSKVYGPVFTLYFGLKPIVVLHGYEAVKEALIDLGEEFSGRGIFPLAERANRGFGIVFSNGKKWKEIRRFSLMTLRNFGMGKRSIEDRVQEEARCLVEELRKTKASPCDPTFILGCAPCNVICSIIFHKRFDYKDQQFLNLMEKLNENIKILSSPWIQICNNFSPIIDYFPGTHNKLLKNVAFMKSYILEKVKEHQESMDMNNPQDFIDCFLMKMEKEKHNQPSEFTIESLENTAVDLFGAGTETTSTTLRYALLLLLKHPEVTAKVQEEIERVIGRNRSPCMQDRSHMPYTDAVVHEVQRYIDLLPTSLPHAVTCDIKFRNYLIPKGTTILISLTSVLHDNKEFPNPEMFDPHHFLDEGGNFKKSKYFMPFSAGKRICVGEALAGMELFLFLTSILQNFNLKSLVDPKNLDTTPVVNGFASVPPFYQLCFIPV

Usually IC50 stands for the midpoint of a concentration-inhibition curve. The logD is the decadic logarithm of the distribution of all forms, ionised or not, between an organic phase and buffer at a given pH. One may read the Emax as the size of the effect at its maximum, as opposed to the concentration needed. In general, inhibition in vivo refers to the drop in the measured response relative to a control, in per cent. By pKa is commonly meant the negative logarithm of the acid dissociation constant. The term solubility denotes the concentration that dissolves in the medium under given conditions. For orientation: AUC means the area under the concentration-time curve, a measure of exposure. Regarding `CNc1nc(Nc2ccc(-n3cnc(C)n3)c(OC)c2)nc2c1CC[C@H]2c1ccc(F)cc1`, the IC50 at Cytochrome P450 1A2 was above 40 µM; in series [3], 1.4 µM; against Cytochrome P450 2C9, 7.4 µM. Besides, the Activity in series [1] is listed as 36%; in [4], “Non-Toxic”; in [7], “Non-Toxic”; in the series on Brain, 45%; in series [15] it was “Toxic”. The compound also came in with a log distribution coefficient (logD) in [2] of 4.34. In the series with H4, the inhibition result is “Active”. In series [5], the concentration at 5 h is 1400 nM. The F in series [6] is 98%. Moreover, the Emax at PXR (NR1I2) was found to be 36%. In addition, the inhibition in vivo at 10 mg/kg in [8] turned out to be 41%. Also, the pKa in [9] came to 5.9. Besides, the Kp at 5 h in series [10] turned out to be 0.23. In addition, in series [11], the solubility stood at 19 µg/mL (≈ 42.6 µM). In addition, the Ratio in [12] amounted to 0.8. The t1/2 in series [13] is 2.9 h; in [16] it was 0.467 h. In [14], this compound yielded an AUC of 180 µM·h. The Time in series [17] came to 4 ms.
